This note sets out measurements from ChEMBL document CHEMBL1147681, “Identification of a terphenyl derivative that blocks the cell cycle in the G0-G1 phase and induces differentiation in leukemia cells” (J Med Chem, 2006).

The source made the active and inactive calls. The calls are words filed in the database; no cut-off is given here. Where only a bound is given, the exact number is not on record here.

Test [1] deals with HL-60. As to the kind of experiment: Antiproliferative activity against human HL60 cell line. The test is classed as functional, cell-based. A digest of the protocol:
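Cell growth inhibition measured by counting cells with an automatic cell counter in sensitive HL60, MDR HL60R and Bcr-Abl-expressing K562 cells. IC50 is the concentration inhibiting 50% of cell growth.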

Test [2] deals with HL-60. Put plainly: Proapoptotic activity against human HL60 cell line. The test is classed as functional, cell-based. The gist of the method:
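Apoptosis assessed by morphological assay and annexin V test. AC50 is the concentration inducing apoptosis in 50% of cells.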

Test [3] deals with HL-60. Put plainly: Cell cycle arrest in human HL60 cells by accumulation at S phase at 30 uM. The test is classed as functional, cell-based. A digest of the protocol: (§1)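 HL60 cells were stained with propidium iodide and analysed by flow cytometry for sub-G0-G1, G0-G1, S and G2-M peaks against untreated control. Exposures were 50 µM for 8 h or 24 h, 10 µM for 96 h, and 20 or 30 µM for 24 h.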

Test [4] concerns HL-60. Put plainly: Cell cycle arrest in human HL60 cells by accumulation at G2/M phase at 20 uM. It counts as functional, cell-based. A digest of the protocol: as §1
The subject of test [5] is HL-60. Put plainly: Induction of differentiation of human HL60 cells at 10 uM measured as expression of granulocytic marker CD11c after 4 days. The test is classed as functional. The gist of the method: (§2)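 HL60 cells exposed to 10 µM compound; CD14 (monocytic), CD11b and CD11c (granulocytic) surface expression measured by flow cytometry, as percentage of positive cells versus untreated control. Read-out given as 72 h in text, 4 days in table.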

In test [6] the test system is HL-60. As to the kind of experiment: Induction of differentiation of human HL60 cells at 10 uM measured as expression of granulocytic marker CD11b after 4 days. It counts as functional. The gist of the method:
as §2

Test [7] relates to HL-60. As to the kind of experiment: Induction of differentiation of human HL60 cells at 10 uM measured as expression of monocytic marker CD14 after 4 days. The test is classed as functional. A digest of the protocol: as §2
The test system of test [8] is HL-60. Put plainly: Cell cycle arrest in human HL60 cells by accumulation at G2/M phase at 10 uM. The test is classed as functional, cell-based. The gist of the method:
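HL60 cells exposed for 24 h at 10 µM, stained with propidium iodide, and analysed by flow cytometry for DNA content. Sub-G0-G1 (apoptotic), G0-G1, S and G2-M peaks compared with untreated HL60 cells.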

The test system of test [9] is HL-60. As to the kind of experiment: Cell cycle arrest in human HL60 cells by accumulation at G0/G1 phase at 10 uM after 96 hrs. The test is classed as functional, cell-based. A digest of the protocol:
as §1

In test [10] the test system is HL-60. As to the kind of experiment: Cell cycle arrest in human HL60 cells by accumulation at G0/G1 phase at 50 uM after 8 hrs. It counts as functional, cell-based. The gist of the method: as §1

One may read the IC50 as the midpoint of a concentration-inhibition curve. As a reminder, the AC50 is the concentration giving half of the maximal activity seen. On to `Oc1ccc(-c2cccc(-c3cc(O)cc(O)c3)c2)cc1`, for which half-maximal inhibition with HL-60 [1] (IC50) was put at 27 µM. In the test on HL-60 [2], the AC50 was found to be 63 µM.

The molecule `COc1cc(OC)cc(-c2ccc3cc(O)ccc3c2)c1` yielded a concentration for half-maximal inhibition (IC50) in the test with HL-60 [1] of 10 µM. Further, in the test on HL-60 [2], the AC50 turned out to be 19 µM.

Turning to `COc1cc(/C=C/c2cc(Cl)ccc2O)cc(OC)c1`, in the test with HL-60 [1], it took 14 µM to reach half-maximal inhibition (IC50). The molecule also displayed an AC50 in the test with HL-60 [2] of 29 µM.

Take `COc1cc(/C=C/c2cccc(OC)c2O)cc(OC)c1`: in the test with HL-60 [3], the outcome was Active. This molecule displayed an IC50 in the test with HL-60 [1] of 3.5 µM. In the test with HL-60 [2], this molecule registered an AC50 of 15 µM.

Consider `Oc1ccc(-c2ccccc2-c2cc(O)cc(O)c2)cc1`, for which half-maximal inhibition with HL-60 [1] (IC50) was put at 3.5 µM. Also, the half-maximal activity concentration (AC50) in the test with HL-60 [2] was 9 µM. In the test with HL-60 [4], the result was Active.

As for `Oc1cc(O)cc(-c2ccc3cc(O)ccc3c2)c1`, the half-inhibitory concentration (IC50) in the test with HL-60 [1] was determined as 28 µM. Further, the concentration at half-maximal activity (AC50) with HL-60 [2] stood at 48 µM.

Turning to `COc1ccc(-c2ccccc2-c2cc(OC)cc(OC)c2)cc1`, in the test with HL-60 [1], 7 µM corresponded to half-maximal inhibition (IC50). In the test with HL-60 [2], this molecule displayed an AC50 of 15 µM.

Regarding `COc1cc(/C=C/c2cc(OC)c(O)c(OC)c2)cc(OC)c1`, 20 µM corresponded to half-maximal inhibition in the test with HL-60 [1] (IC50). Half-maximal activity in the test with HL-60 [2] (AC50) was put at 79 µM.

`COc1cc(/C=C/c2ccccc2O)cc(OC)c1` yielded an IC50 in the test on HL-60 [1] of 9 µM. The molecule further showed an AC50 in the test with HL-60 [2] of 35 µM.

`COc1ccc(-c2cccc(-c3cc(OC)cc(OC)c3)c2)cc1` came in with a half-maximal inhibitory concentration (IC50) with HL-60 [1] of 50 µM. Further, in the test on HL-60 [2], the AC50 is over 100 µM.

Turning to `CCOc1cc(/C=C/c2cc(OC)cc(OC)c2)ccc1O`, the IC50 in the test on HL-60 [1] amounted to 11 µM. In the test on HL-60 [2], this molecule yielded a half-maximal activity concentration (AC50) of 18 µM.

Regarding `COc1cc(OC)cc(-c2ccccc2-c2ccc(O)cc2)c1`, in the test with HL-60 [1], half-maximal inhibition (IC50) required 5 µM. The molecule further displayed a concentration at half-maximal activity (AC50) in the test with HL-60 [2] of 10 µM.

In the test on HL-60 [1], `COc1cc(OC)cc(-c2ccc(-c3ccc(O)cc3)cc2)c1` came in with a concentration for half-maximal inhibition (IC50) of 2.5 µM. The concentration at half-maximal activity (AC50) with HL-60 [2] was 30 µM.

In the test on HL-60 [1], `COc1cc(OC)cc(-c2cccc(-c3ccc(O)cc3)c2)c1` gave an IC50 of 4.8 µM. Further, the half-maximal activity concentration (AC50) in the test with HL-60 [2] is 23 µM.

Consider `Oc1ccc(/C=C/c2cc(O)cc(O)c2)cc1` [RESVERATROL], for which the Activity is 22% with HL-60 [5], 24% in the test on HL-60 [6] and 23% in the test with HL-60 [7].

`COc1ccc(/C=C/c2cc(OC)cc(OC)c2)cc1` [TRISMETHOXYRESVERATROL] displayed an IC50 with HL-60 [1] of 2.5 µM. Further, in the test with HL-60 [2], the concentration at half-maximal activity (AC50) came out at 4 µM. Besides, in the test on HL-60 [8], the result was Active.

With `Oc1ccc(-c2ccc(-c3cc(O)cc(O)c3)cc2)cc1`, the outcome in the test on HL-60 [9] and in the test with HL-60 [10] was Active. Moreover, the Activity in the test with HL-60 [5] came out at 60%; with HL-60 [6] it was 62%; with HL-60 [7], 58%. Also, in the test on HL-60 [1], it took 7 µM to reach half-maximal inhibition (IC50). This molecule returned an AC50 in the test on HL-60 [2] of 25 µM.

For `COc1cc(/C=C/c2cc(C(C)(C)C)c(O)c(C(C)(C)C)c2)cc(OC)c1`, the half-maximal inhibitory concentration (IC50) in the test on HL-60 [1] was 84 µM. The same molecule came in with an AC50 in the test on HL-60 [2] of over 100 µM.

`COc1cc(/C=C/c2ccc(O)cc2)cc(OC)c1` [PTEROSTILBENE] gave an AC50 with HL-60 [2] of 75 µM.

For `COc1cc(OC)cc(-c2ccc3cc(OC)ccc3c2)c1`, half-maximal inhibition with HL-60 [1] (IC50) required 76 µM. This molecule also yielded an AC50 in the test on HL-60 [2] of 91 µM.

The molecule `COc1ccc(-c2ccc(-c3cc(OC)cc(OC)c3)cc2)cc1` returned an IC50 in the test on HL-60 [1] of 75 µM. This molecule gave a half-maximal activity concentration (AC50) in the test with HL-60 [2] of over 100 µM.

`COc1cc(/C=C/c2cccc(O)c2)cc(OC)c1` displayed an IC50 with HL-60 [1] of 23 µM. Also, the activity in the test on HL-60 [2] was half-maximal at 58 µM (AC50).
